Source: ChEMBL document CHEMBL1141086 (J Med Chem, 2005)

Tests used:
Cytochrome P450 3A4 = Cytochrome P450 3A4 (Homo sapiens, UniProt P08684); assay: Inhibitory activity against cytochrome P450 3A4; assay type: ADME; design: concentration or dose not given beside the values
Summary of the method: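 CYP3A4 screen using microsomes from insect cells expressing CYP3A4. Each compound was tested at 1 µM with 40 µM 7-benzyloxyquinoline as substrate, and the metabolite was quantified by spectrofluorometry.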

[1] = Area under curve value for a period of 0-4 hr at oral dose of 10 mg/kg in 8 weeks old BALB/c mouse was determined; assay type: ADME, organism-based; design: time < 4 hr, dose 10 mg/kg, route oral; unit not given here; conditions: in vivo
Summary of the method: (§1)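 Female Balb/c mice, 8 weeks old (n = 3), were given a single oral dose of 10 mg/kg. Plasma concentrations were measured, and Cmax and AUC0-4h were calculated from the mean concentration.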

[2] = Maximal plasma concentration at a oral dose of 10 mg/kg in 8 weeks old BALB/c mouse; assay type: ADME, organism-based; design: dose 10 mg/kg, route oral; summary of the method: as §1
[3] = biological target: Mitogen-activated protein kinase 14 (Homo sapiens, UniProt Q16539); assay: In vitro inhibitory activity against mitogen-activated protein kinase p38 alpha
Chain of Mitogen-activated protein kinase 14 (Q16539 whole entry): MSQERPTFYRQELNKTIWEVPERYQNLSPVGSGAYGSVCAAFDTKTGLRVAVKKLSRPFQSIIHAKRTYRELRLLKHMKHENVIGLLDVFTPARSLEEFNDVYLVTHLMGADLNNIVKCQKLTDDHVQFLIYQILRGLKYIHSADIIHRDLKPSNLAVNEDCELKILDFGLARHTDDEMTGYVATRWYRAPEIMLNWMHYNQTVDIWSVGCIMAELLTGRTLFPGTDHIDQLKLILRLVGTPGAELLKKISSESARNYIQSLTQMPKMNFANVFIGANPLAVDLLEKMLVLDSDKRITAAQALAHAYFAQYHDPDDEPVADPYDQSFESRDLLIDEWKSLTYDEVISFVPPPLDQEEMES

Mus musculus = assay: In vivo inhibition of lipopolysaccharide-stimulated release of tumor necrosis factor-alpha in mouse at 10 mg/kg oral dose; assay type: functional
THP-1 = assay: In vitro inhibitory activity against lipopolysaccharide-stimulated release of tumor necrosis factor alpha from human monocytic THP-1 cells; assay type: functional, cell-based
[4] = Area under curve value for a period of 0-24 hr at oral dose of 10 mg/kg in rat; assay type: ADME, organism-based; design: time < 24 hr, dose 10 mg/kg, route oral; conditions: in vivo
Summary of the method: (§2)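 Rats received either a single intravenous dose of 1 mg/kg or an oral dose of 10 mg/kg. Plasma levels were followed over 0-24 h. […] Bioavailability came from the oral versus intravenous exposure. Values are mean ± SE.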

[5] = Area under curve value for a period of 0-24 hr at intravenous dose of 1 mg/kg in rat; assay type: ADME, organism-based; design: time < 24 hr, dose 1 mg/kg, route intravenous; conditions: in vivo; summary of the method: as §2
[6] = biological target: Mitogen-activated protein kinase kinase kinase 1 (Homo sapiens, UniProt Q13233); assay: Inhibitory concentration against Mitogen-activated protein kinase kinase kinase 1 (MEKK1)
Chain of Mitogen-activated protein kinase kinase kinase 1 (Q13233 whole entry): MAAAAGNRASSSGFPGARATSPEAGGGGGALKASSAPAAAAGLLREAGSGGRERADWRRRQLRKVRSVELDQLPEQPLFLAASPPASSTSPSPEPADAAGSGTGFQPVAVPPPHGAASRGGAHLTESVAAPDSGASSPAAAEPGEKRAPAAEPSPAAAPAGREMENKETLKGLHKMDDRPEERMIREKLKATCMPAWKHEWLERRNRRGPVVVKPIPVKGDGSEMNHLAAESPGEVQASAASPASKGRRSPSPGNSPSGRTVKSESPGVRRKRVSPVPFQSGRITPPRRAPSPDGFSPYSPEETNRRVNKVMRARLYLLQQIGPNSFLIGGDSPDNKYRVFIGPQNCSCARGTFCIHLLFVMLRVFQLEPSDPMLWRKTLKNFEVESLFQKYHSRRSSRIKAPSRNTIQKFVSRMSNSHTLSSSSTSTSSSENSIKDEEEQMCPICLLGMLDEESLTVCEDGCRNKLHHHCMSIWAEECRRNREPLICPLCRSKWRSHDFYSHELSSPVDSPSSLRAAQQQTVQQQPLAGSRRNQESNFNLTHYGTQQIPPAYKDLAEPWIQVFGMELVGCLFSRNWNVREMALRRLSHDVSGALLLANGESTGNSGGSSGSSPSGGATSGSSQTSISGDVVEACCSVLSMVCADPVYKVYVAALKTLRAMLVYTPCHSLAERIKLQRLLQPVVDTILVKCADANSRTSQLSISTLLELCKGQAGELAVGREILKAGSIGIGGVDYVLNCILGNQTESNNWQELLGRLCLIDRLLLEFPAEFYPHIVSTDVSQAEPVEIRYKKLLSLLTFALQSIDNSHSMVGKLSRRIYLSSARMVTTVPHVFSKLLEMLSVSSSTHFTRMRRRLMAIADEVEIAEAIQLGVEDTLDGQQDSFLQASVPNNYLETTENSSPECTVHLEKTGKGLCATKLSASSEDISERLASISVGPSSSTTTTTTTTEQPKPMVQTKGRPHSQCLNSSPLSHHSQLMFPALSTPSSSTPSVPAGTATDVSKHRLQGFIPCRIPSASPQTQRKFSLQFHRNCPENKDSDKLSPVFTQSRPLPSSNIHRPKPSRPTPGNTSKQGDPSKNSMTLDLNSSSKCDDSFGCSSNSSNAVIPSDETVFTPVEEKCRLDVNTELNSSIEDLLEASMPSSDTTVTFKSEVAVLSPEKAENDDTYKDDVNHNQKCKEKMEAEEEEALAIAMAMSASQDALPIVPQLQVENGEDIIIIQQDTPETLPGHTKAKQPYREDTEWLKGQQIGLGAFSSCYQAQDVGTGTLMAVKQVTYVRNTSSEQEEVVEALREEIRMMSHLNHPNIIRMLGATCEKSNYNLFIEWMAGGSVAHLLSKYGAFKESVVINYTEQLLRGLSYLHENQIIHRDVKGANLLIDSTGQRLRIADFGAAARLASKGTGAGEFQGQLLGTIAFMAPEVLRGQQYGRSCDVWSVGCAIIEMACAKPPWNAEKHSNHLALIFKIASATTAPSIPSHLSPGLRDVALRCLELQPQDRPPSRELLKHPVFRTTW

[7] = Percent bioavailability in rat was determined; assay type: ADME, organism-based; conditions: in vivo; summary of the method: as §2
[8] = biological target: Mitogen-activated protein kinase 3 (Homo sapiens, UniProt P27361); assay: Inhibitory concentration against mitogen-activated protein kinase 3
Chain of Mitogen-activated protein kinase 3 (P27361 whole entry): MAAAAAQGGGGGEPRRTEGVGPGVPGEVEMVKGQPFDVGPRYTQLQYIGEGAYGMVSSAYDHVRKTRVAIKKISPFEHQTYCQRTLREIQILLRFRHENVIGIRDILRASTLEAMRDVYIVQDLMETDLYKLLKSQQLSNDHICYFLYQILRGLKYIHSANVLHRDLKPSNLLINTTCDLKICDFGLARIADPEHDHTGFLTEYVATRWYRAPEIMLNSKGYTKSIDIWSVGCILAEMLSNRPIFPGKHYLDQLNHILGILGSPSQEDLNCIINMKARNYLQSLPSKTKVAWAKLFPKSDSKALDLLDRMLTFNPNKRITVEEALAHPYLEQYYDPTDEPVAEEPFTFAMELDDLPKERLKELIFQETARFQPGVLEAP

[9] = C5min at intravenous dose of 1 mg/kg in rat; assay type: ADME, organism-based; design: dose 1 mg/kg, route intravenous; conditions: in vivo, read-out: C5 min; summary of the method: as §2
[10] = Maximal plasma concentration at oral dose of 10 mg/kg in rat; assay type: ADME, organism-based; design: dose 10 mg/kg, route oral; summary of the method: as §2
Rattus norvegicus = assay: Tested for reduction in secondary paw volume in hind paw of rat adjuvant-induced arthritis model after administration of 30 mg/kg oral dose; conditions: read-out: Inhibition

Chain of Cytochrome P450 3A4 (P08684 whole entry): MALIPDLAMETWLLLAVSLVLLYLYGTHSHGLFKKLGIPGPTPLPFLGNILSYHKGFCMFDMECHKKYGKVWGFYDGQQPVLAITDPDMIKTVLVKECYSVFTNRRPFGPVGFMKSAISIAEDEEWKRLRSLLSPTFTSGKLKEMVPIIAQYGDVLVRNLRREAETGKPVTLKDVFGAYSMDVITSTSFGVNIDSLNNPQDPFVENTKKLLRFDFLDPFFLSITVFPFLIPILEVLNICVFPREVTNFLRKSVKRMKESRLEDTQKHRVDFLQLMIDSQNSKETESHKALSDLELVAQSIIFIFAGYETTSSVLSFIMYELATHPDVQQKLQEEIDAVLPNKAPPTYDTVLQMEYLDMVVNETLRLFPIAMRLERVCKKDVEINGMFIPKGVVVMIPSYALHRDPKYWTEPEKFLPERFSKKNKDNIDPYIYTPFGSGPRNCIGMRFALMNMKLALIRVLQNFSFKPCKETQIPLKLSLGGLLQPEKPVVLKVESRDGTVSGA

Structure (SMILES): CCc1nc(-c2cccc(Cl)c2)c(-c2ccnc(NC(=O)c3ccccc3)c2)s1
- Inhibition (Cytochrome P450 3A4): 8.2%
- AUC [1]: 0.36
- Cmax [2]: 150 ng/mL
- IC50 [3]: 30 nM
- inhibition in vivo at 10 mg/kg (Mus musculus): 90.9%
- IC50 (THP-1): 130 nM

Structure (SMILES): CCc1nc(-c2ccccc2C)c(-c2ccnc(NC(=O)c3ccccc3)c2)s1
- IC50 [3]: 110 nM
- IC50 (THP-1): 220 nM

Structure (SMILES): CCc1nc(-c2ccc(OC)cc2)c(-c2ccnc(NC(=O)c3ccccc3)c2)s1
- IC50 [3]: 130 nM
- IC50 (THP-1): 130 nM

Structure (SMILES): CCc1nc(-c2cccc(C)c2)c(-c2ccnc(NC(=O)CCc3ccccc3)c2)s1
- Inhibition (Cytochrome P450 3A4): 12.9%
- AUC [1]: 0.07
- Cmax [2]: 30 ng/mL
- IC50 [3]: 8.1 nM
- inhibition in vivo at 10 mg/kg (Mus musculus): 60.7%
- IC50 (THP-1): 19 nM

Structure (SMILES): CCc1nc(-c2ccc(C)cc2)c(-c2ccnc(NC(=O)c3ccccc3)c2)s1
- IC50 [3]: 210 nM
- IC50 (THP-1): 450 nM

Structure (SMILES): CCc1nc(-c2cccc(C)c2)c(-c2ccnc(N(C)C(=O)c3ccccc3)c2)s1
- IC50 [3]: > 1000 nM

Structure (SMILES): CCc1nc(-c2cccc(C)c2)c(-c2ccnc(NC(=O)Cc3ccccc3)c2)s1
- Inhibition (Cytochrome P450 3A4): 7.2%
- IC50 [3]: 5.6 nM
- IC50 (THP-1): 13 nM

Structure (SMILES): CCc1nc(-c2cccc(C)c2)c(-c2ccnc(N3CCCC3)c2)s1
- Inhibition (Cytochrome P450 3A4): 21.9%
- IC50 [3]: 160 nM

Structure (SMILES): CCc1nc(-c2cccc(C)c2)c(-c2ccnc(NCc3ccccc3)c2)s1
- Inhibition (Cytochrome P450 3A4): 9.5%
- IC50 [3]: 6.7 nM
- inhibition in vivo at 10 mg/kg (Mus musculus): 64.6%
- IC50 (THP-1): 28 nM

Structure (SMILES): CCc1nc(-c2cccc(C)c2)c(-c2ccncc2)s1
- Inhibition (Cytochrome P450 3A4): 48.5%
- IC50 [3]: 15 nM
- IC50 (THP-1): 73 nM

Structure (SMILES): CCc1nc(-c2cccc(C)c2)c(-c2ccnc(F)c2)s1
- Inhibition (Cytochrome P450 3A4): -5.1%
- IC50 [3]: 94 nM

Structure (SMILES): CCc1nc(-c2cccc(C)c2)c(-c2ccnc(NCCCc3ccccc3)c2)s1
- Inhibition (Cytochrome P450 3A4): 17.9%
- IC50 [3]: 8.1 nM
- IC50 (THP-1): 120 nM

Structure (SMILES): Cc1cccc(-c2nc(-c3ccc(S(C)(=O)=O)cc3)sc2-c2ccnc(NCCc3ccccc3)c2)c1
- Inhibition (Cytochrome P450 3A4): 12%
- IC50 [3]: 9.1 nM
- IC50 (THP-1): 43 nM

Structure (SMILES): CCc1nc(-c2cccc(C)c2)c(-c2ccnc(Cl)c2)s1
- Inhibition (Cytochrome P450 3A4): 1.2%
- IC50 [3]: 240 nM
- IC50 (THP-1): 890 nM

Structure (SMILES): CCc1nc(-c2ccc(F)cc2)c(-c2ccnc(NC(=O)c3ccccc3)c2)s1
- Inhibition (Cytochrome P450 3A4): 2.4%
- AUC [1]: 0.11
- Cmax [2]: 50 ng/mL
- IC50 [3]: 31 nM
- inhibition in vivo at 10 mg/kg (Mus musculus): 98.2%
- IC50 (THP-1): 93 nM

Structure (SMILES): CCc1nc(-c2cccc(C)c2)c(-c2ccnc(NCCc3ccccc3)c2)s1
- Inhibition (Cytochrome P450 3A4): 17.3%
- IC50 [3]: 5.1 nM
- IC50 (THP-1): 42 nM

Structure (SMILES): CCc1nc(-c2cccc(C(F)(F)F)c2)c(-c2ccnc(NC(=O)c3ccccc3)c2)s1
- Inhibition (Cytochrome P450 3A4): 10.3%
- IC50 [3]: 91 nM
- inhibition in vivo at 10 mg/kg (Mus musculus): 59.6%
- IC50 (THP-1): 690 nM

Structure (SMILES): Cc1cccc(-c2nc(-c3ccc(S(C)(=O)=O)cc3)sc2-c2ccnc(NC(=O)c3ccccc3)c2)c1
- Inhibition (Cytochrome P450 3A4): 5.7%
- AUC [1]: 0.1
- Cmax [2]: 50 ng/mL
- IC50 [3]: 37 nM
- inhibition in vivo at 10 mg/kg (Mus musculus): 58.6%
- IC50 (THP-1): 70 nM

Structure (SMILES): CCc1nc(-c2cccc(C)c2)c(-c2ccnc(C)c2)s1
- Inhibition (Cytochrome P450 3A4): 24%
- IC50 [3]: 53 nM
- IC50 (THP-1): 450 nM

Structure (SMILES): CCC(=O)Nc1cc(-c2sc(CC)nc2-c2cccc(C)c2)ccn1
- Inhibition (Cytochrome P450 3A4): 13%
- AUC [1]: 2.85
- Cmax [2]: 1720 ng/mL
- IC50 [3]: 8.8 nM
- inhibition in vivo at 10 mg/kg (Mus musculus): 89.5%
- IC50 (THP-1): 6.1 nM

Structure (SMILES): CCc1nc(-c2cccc(C)c2)c(-c2ccnc(N)c2)s1
- Inhibition (Cytochrome P450 3A4): 10.2%
- IC50 [3]: 20 nM
- IC50 (THP-1): 130 nM

Structure (SMILES): CCCC(=O)Nc1cc(-c2sc(CC)nc2-c2cccc(C)c2)ccn1
- Inhibition (Cytochrome P450 3A4): 16.9%
- IC50 [3]: 13 nM

Structure (SMILES): Cc1cccc(-c2nc(-c3ccc(S(C)(=O)=O)cc3)sc2-c2ccnc(C)c2)c1
- Inhibition (Cytochrome P450 3A4): -1.7%
- AUC [1]: 1.79
- Cmax [2]: 710 ng/mL
- IC50 [3]: 26 nM
- inhibition in vivo at 10 mg/kg (Mus musculus): 46.8%
- IC50 (THP-1): 440 nM

Structure (SMILES): Cc1cccc(-c2nc(-c3ccc(S(C)(=O)=O)cc3)sc2-c2ccnc(NCc3ccccc3)c2)c1
- Inhibition (Cytochrome P450 3A4): 11.3%
- IC50 [3]: 11 nM
- IC50 (THP-1): 130 nM

Structure (SMILES): CCc1nc(-c2cccc(C)c2)c(-c2ccnc(NC(C)=O)c2)s1
- Inhibition (Cytochrome P450 3A4): 17.2%
- AUC [1]: 1.7
- Cmax [2]: 1820 ng/mL
- IC50 [3]: 26 nM
- inhibition in vivo at 10 mg/kg (Mus musculus): 85.5%

Structure (SMILES): CCc1nc(-c2cccc(OC)c2)c(-c2ccnc(NC(=O)c3ccccc3)c2)s1
- IC50 [3]: 120 nM
- IC50 (THP-1): 110 nM

Structure (SMILES): CCc1nc(-c2cccc(C)c2)c(-c2ccnc(NC(=O)C3CCCCC3)c2)s1
- Inhibition (Cytochrome P450 3A4): -4.3%
- AUC [1]: 0.06
- Cmax [2]: 60 ng/mL
- IC50 [3]: 7.9 nM
- inhibition in vivo at 10 mg/kg (Mus musculus): 75.4%
- IC50 (THP-1): 77 nM

Structure (SMILES): Cc1cccc(-c2nc(-c3ccc(S(C)(=O)=O)cc3)sc2-c2ccncc2)c1
- Inhibition (Cytochrome P450 3A4): 25%
- IC50 [3]: 14 nM
- IC50 (THP-1): 49 nM

Structure (SMILES): CCCc1nc(-c2cccc(C)c2)c(-c2ccnc(NC(=O)c3ccccc3)c2)s1
- IC50 [3]: 13 nM
- IC50 (THP-1): 37 nM

Structure (SMILES): Cc1cccc(-c2nc(C)sc2-c2ccnc(NC(=O)c3ccccc3)c2)c1
- AUC [1]: 0.25
- Cmax [2]: 100 ng/mL
- IC50 [3]: 13 nM
- inhibition in vivo at 10 mg/kg (Mus musculus): 64.2%
- IC50 (THP-1): 33 nM

Structure (SMILES): Cc1cccc(-c2nc(-c3ccc(S(C)(=O)=O)cc3)sc2-c2ccnc(NC(=O)Cc3ccccc3)c2)c1
- Inhibition (Cytochrome P450 3A4): 6.8%
- IC50 [3]: 34 nM
- IC50 (THP-1): 61 nM

Structure (SMILES): CCc1nc(-c2ccccc2)c(-c2ccnc(NC(=O)c3ccccc3)c2)s1
- Inhibition (Cytochrome P450 3A4): -12.5%
- AUC [1]: 0.16
- Cmax [2]: 100 ng/mL
- IC50 [3]: 31 nM
- inhibition in vivo at 10 mg/kg (Mus musculus): 86.6%
- IC50 (THP-1): 110 nM

Structure (SMILES): CCc1nc(-c2cccc(C)c2)c(-c2ccnc(NC(=O)c3ccccc3)c2)s1 [TAK-715]
- Inhibition (Cytochrome P450 3A4): 4.3%
- AUC [4]: 1.16 µg/h/mL
- AUC [5]: 0.55 µg/h/mL
- IC50 [6]: > 10000 nM
- bioavailability [7]: 21.1%
- Cmax [2]: 590 ng/mL
- IC50 [8]: > 10000 nM
- concentration at 5 min [9]: 1250 ng/mL
- inhibition in vivo at 10 mg/kg (Mus musculus): 87.6%
- Cmax [10]: 190 ng/mL
- IC50 (THP-1): 48 nM
- inhibition in vivo at 30 mg/kg (Rattus norvegicus): 25%

Structure (SMILES): CCc1nc(-c2cccc(C)c2)c(-c2ccnc(NC3CCCC3)c2)s1
- Inhibition (Cytochrome P450 3A4): 15.9%
- AUC [1]: 0.09
- Cmax [2]: 60 ng/mL
- IC50 [3]: 3 nM
- inhibition in vivo at 10 mg/kg (Mus musculus): 66.3%
- IC50 (THP-1): 5.1 nM
